Results from ChEMBL document CHEMBL4834426, “Antimalarial Benzimidazole Derivatives Incorporating Phenolic Mannich Base Side Chains Inhibit Microtubule and Hemozoin Formation: Structure-Activity Relationship and In Vivo Oral Efficacy Studies” (J Med Chem, 2021).
Values after ≈ are worked out from the molar mass of the structure shown.

Experiments:
[1] = tested on: Plasmodium falciparum; experiment: Antimalarial activity against asexual blood stage multi drug-resistant Plasmodium falciparum K1 infected in erythrocytes assessed as reduction in parasitemia incubated up to 72 hrs by [3H]hypoxanthine incorporation assay; format: functional, organism-based
How it was run: (§1)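 [³H]-Hypoxanthine incorporation assay (modified) on asexual blood-stage P. falciparum in vitro. IC₅₀ values are means of ≥2 independent experiments.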

[2] = tested on: Plasmodium falciparum; experiment: Antiplasmodial activity against […] Plasmodium falciparum NF54 early gametocytes transfected with GFP-Luc […] at 5 uM incubated for 48 hrs by microscopy based luciferase reporter gene assay relative to control; format: functional
How it was run: (§2)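 NF54-Pfs16-GFP-Luc gametocytes, assays set up day 5 (early, stage II/III) or day 10 (late, stage IV/V). Culture at 2−3% gametocytemia, 1.5% hematocrit, 48 h drug exposure at 37 °C under 90% N₂/5% O₂/5% CO₂. Lysates mixed with luciferin; bioluminescence read with 10 s integration. Dual-point: one biological repeat in technical triplicate. Methylene blue (5 μM) reference.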

[3] = Resistance index, ratio of IC50 for antimalarial activity against asexual blood stage multi drug-resistant Plasmodium falciparum K1 to IC50 for antimalarial activity against asexual blood stage drug-sensitive Plasmodium falciparum NF54; format: functional
How it was run: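 Resistance index is IC₅₀(K1)/IC₅₀(NF54). Both IC₅₀s came from the [³H]-hypoxanthine incorporation assay, as means of ≥2 independent experiments.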

[4] = Metabolic stability in mouse liver microsomes assessed as compound remaining at 1 uM incubated for 30 mins by LC-MS/MS analysis; format: ADME, Microsome; details: read-out: Stabilty
How it was run: (§3)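 Single-point design: 1 μM compound with 0.4 mg/mL liver microsomes in 0.1 M phosphate buffer pH 7.4 for 30 min. Quenched with ice-cold acetonitrile containing carbamazepine internal standard, centrifuged, analyzed by LC−MS/MS. Percent remaining from internal-standard-corrected peak areas at 30 min versus 0 min. Propranolol, midazolam and MMV390048 as controls.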

[5] = Selectivity index, ratio of IC50 for Cytotoxicity against CHO cells assessed as inhibition of cell viability by MTT assay to IC50 for antimalarial activity against asexual blood stage Plasmodium falciparum NF54 assessed as reduction in parasitemia incubated up to 72 hrs by [3H]hypoxanthine incorporation assay; format: toxicity, cell-based; details: hamster, read-out: Selectivity Index
How it was run: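 Selectivity index is IC₅₀(CHO)/IC₅₀(NF54). […] IC₅₀ came from nonlinear dose-response fitting. Parasite IC₅₀ came from the [³H]-hypoxanthine assay.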

[6] = Kinetic solubility of the compound in pH 6.5 incubated for 24 hrs by HPLC-DAD analysis; format: physicochemical; details: buffer, read-out: Kinetic_solubility
How it was run: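 Miniaturized shake-flask method. 10 mM DMSO stock dried down, phosphate buffer pH 6.5 added, shaken 24 h at 25 °C. Centrifuged 3500g for 15 min; supernatant analyzed by HPLC-DAD against 10−220 μM DMSO calibration curve. Reserpine, hydrocortisone and MMV390048 as controls.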

[7] = tested on: Plasmodium falciparum; experiment: Antiplasmodial activity against […] Plasmodium falciparum NF54 early gametocytes transfected with GFP-Luc […] at 1 uM incubated for 48 hrs by microscopy based luciferase reporter gene assay relative to control; format: functional; how it was run: as §2
[8] = tested on: Plasmodium falciparum; experiment: Antiplasmodial activity against […] Plasmodium falciparum NF54 late gametocytes transfected with GFP-Luc […] at 1 uM incubated for 48 hrs by microscopy based luciferase reporter gene assay relative to control; format: functional; how it was run: as §2
[9] = Metabolic stability in human liver microsomes assessed as compound remaining at 1 uM incubated for 30 mins by LC-MS/MS analysis; format: ADME, Microsome; details: read-out: Stabilty; how it was run: as §3
[10] = tested on: Plasmodium falciparum; experiment: Antiplasmodial activity against […] Plasmodium falciparum NF54 late gametocytes transfected with GFP-Luc […] at 5 uM incubated for 48 hrs by microscopy based luciferase reporter gene assay relative to control; format: functional; how it was run: as §2
[11] = tested on: Plasmodium falciparum; experiment: Antimalarial activity against asexual blood stage drug-sensitive Plasmodium falciparum NF54 infected in erythrocytes assessed as reduction in parasitemia incubated up to 72 hrs by [3H]hypoxanthine incorporation assay; format: functional, organism-based; how it was run: as §1
[12] = tested on: Plasmodium falciparum; experiment: Antiplasmodial activity against […] Plasmodium falciparum NF54 early gametocytes transfected with GFP-Luc […] incubated for 48 hrs by microscopy based luciferase reporter gene assay relative to control; format: functional, organism-based; details: NF54, 48 h
How it was run: (§4)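 Transgenic NF54-Pfs16-GFP-Luc gametocytes, read by luciferase reporter. Early assays were set up on day 5 (50% stage II/50% stage III) and late assays on day 10 (40% stage IV/60% stage V). Luciferin was added to lysates at room temperature and bioluminescence read. Methylene blue (5 μM) was the reference. Single-point screens at 1 and 5 μM used n=1 in technical triplicate. IC₅₀ came from a normalized nonlinear fit, n≥3 in triplicate.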

[13] = tested on: CHO; experiment: Cytotoxicity against CHO cells assessed as inhibition of cell viability by MTT assay; format: cell-based; details: Cricetulus griseus
[14] = Metabolic stability in rat liver microsomes assessed as compound remaining at 1 uM incubated for 30 mins by LC-MS/MS analysis; format: ADME, Microsome; details: read-out: Stabilty; how it was run: as §3
[15] = tested on: Plasmodium falciparum; experiment: Antiplasmodial activity against […] Plasmodium falciparum NF54 late gametocytes transfected with GFP-Luc […] incubated for 48 hrs by microscopy based luciferase reporter gene assay relative to control; format: functional, organism-based; details: NF54, 48 h; how it was run: as §4
[16] = Inhibition of tubulin polymerization in asexual blood stage Plasmodium falciparum NF54
[17] = tested on: Plasmodium berghei; experiment: Antimalarial activity against GFP-transfected Plasmodium berghei ANKA infected in NMRI mouse model assessed as reduction in parasitemia at 50 mg/kg, po dosed 4 times relative to control; format: functional; parameters: scale not given: the % may be the effect or the level left
How it was run: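 Mice (n = 3) infected with GFP-transfected P. berghei ANKA. Compound in 70% Tween-80/30% ethanol, diluted 10-fold in water, given orally at 4, 24, 48 and 72 h post-infection. Blood taken day 4 (96 h); parasitemia by flow cytometry, detection limit 0.1%. Activity = difference in mean % parasitemia between control and treated, as % of control.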

SMILES	IC50 [1]	inhibition at 5 µM [2]	Ratio IC50 [3]	remaining at 0.5 h, 1 µM [4]	selectivity ratio at 72 h [5]	solubility kinetic at 24 h [6]	inhibition at 1 µM [7]	inhibition at 1 µM [8]	remaining at 0.5 h, 1 µM [9]	inhibition at 5 µM [10]	IC50 [11]	IC50 [12]	IC50 [13]	remaining at 0.5 h, 1 µM [14]	IC50 [15]	IC50 [16]	Activity [17]
CCN(CC)Cc1cc(C)cc(Nc2nc3ccccc3n2Cc2ccc(C(F)(F)F)cc2)c1O	0.06 µM	97%	0.32	< 7%	154	< 5 µM	91%	41%	36%	62%	0.19 µM	0.11 µM	29.3 µM	< 7%	–	–	–
CCNCc1cc(C)cc(Nc2nc3ccccc3n2Cc2ccc(C(F)(F)F)cc2)c1O	0.3 µM	95%	0.39	52%	24.1	35 µM (≈ 15.9 µg/mL)	30%	0%	98%	14%	0.78 µM	0.99 µM	18.8 µM	51%	–	–	–
Cc1cc(CNC(C)(C)C)c(O)c(Nc2nc3cc(F)c(F)cc3n2Cc2ccc(C(F)(F)F)cc2)c1	0.15 µM	96%	0.6	> 99%	40.2	< 5 µM	60%	0%	90%	73%	0.25 µM	0.52 µM	10 µM	89%	–	–	–
CCN(CC)Cc1cc(F)cc(Nc2nc3ccccc3n2Cc2ccc(C(F)(F)F)cc2)c1O	0.19 µM	90%	1.12	–	> 294	–	74%	0%	–	10%	0.17 µM	0.097 µM	> 50 µM	–	> 5 µM	–	–
COC(=O)Nc1nc2cc(C(=O)c3cccs3)ccc2[nH]1 [NOCODAZOLE]	–	–	–	–	–	–	–	–	–	–	–	–	–	–	–	17 µM	–
CC(C)(C)NCc1cc(Cl)cc(Nc2nc3cc(F)c(F)cc3n2Cc2ccc(C(F)(F)F)cc2)c1O	0.09 µM	70%	0.47	94%	> 263	< 5 µM	14%	31%	89%	1%	0.19 µM	0.69 µM	> 50 µM	94%	–	–	<40%
Cc1cc(CNC(C)(C)C)c(O)c(Nc2nc3ccccc3n2Cc2ccc(C(F)(F)F)cc2)c1	0.23 µM	96%	0.58	62%	75.1	50 µM (≈ 24.1 µg/mL)	45%	0%	99%	62%	0.4 µM	0.92 µM	30 µM	41%	–	–	<40%
CCCSc1ccc2[nH]c(NC(=O)OC)nc2c1 [ALBENDAZOLE]	–	–	–	–	–	–	–	–	–	–	–	–	–	–	–	30 µM	–
